Compound activity as filed in PubChem BioAssay.
Rows were chosen to be rich in hits. Some 3.5% of all compounds tested hit in one or more screens of this group.
MrgX1 antagonist – antagonists of human MrgX1 receptor; MRGX1-HEK293 calcium flux, Fluo-4, BAM8-22 antagonism; hits give low values; B-score at 10 µM; 310,000 compounds, 1.3% hits; Q96LB2;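 active means calcium-response B-score plate-corrected more than 3 library SD below zero, starting fluorescence within 5 deviations, no agonist response on first addition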;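 further: peak minus trough fluorescence over baseline after final BAM8-22 challenge near maximal dose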
Target sequence (Q96LB2 whole entry, looked up): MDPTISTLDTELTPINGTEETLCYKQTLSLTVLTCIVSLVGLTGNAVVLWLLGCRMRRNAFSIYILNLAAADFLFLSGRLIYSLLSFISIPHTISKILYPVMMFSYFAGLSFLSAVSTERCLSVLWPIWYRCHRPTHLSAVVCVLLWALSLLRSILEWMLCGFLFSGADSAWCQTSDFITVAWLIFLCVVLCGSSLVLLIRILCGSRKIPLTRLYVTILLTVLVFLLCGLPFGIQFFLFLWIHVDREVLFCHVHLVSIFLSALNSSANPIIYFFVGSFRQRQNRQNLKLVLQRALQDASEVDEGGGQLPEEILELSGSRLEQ
RGS4 block – human RGS4 inhibition | P49798 | HEK293 M3R/RGS4 inducible, Fluo-4 calcium flux; hits give high values; triggered by carbachol at its EC20 | B-score at 10 µM | 310,000 compounds, 0.45% hits | AID 463165;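 active means B-score, a plate-corrected calcium signal, over three deviations above library mean, with baseline fluorescence within five deviations of library mean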;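 further: RGS4 expression induced by doxycycline in cells with stable M3 receptor; B-score is computed from the integrated fluorescence ratio over baseline after carbachol; higher B-score means a larger calcium signal and so more RGS4 inhibition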
Target sequence (P49798 whole entry, looked up): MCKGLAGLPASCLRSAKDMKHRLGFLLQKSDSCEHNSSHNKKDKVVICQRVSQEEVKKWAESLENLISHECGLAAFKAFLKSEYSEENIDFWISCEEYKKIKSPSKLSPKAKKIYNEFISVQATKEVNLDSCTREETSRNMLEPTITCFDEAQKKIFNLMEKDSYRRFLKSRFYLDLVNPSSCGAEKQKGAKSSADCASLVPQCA
RGS4 pot – RGS4 potentiation or activation; HEK293 M3R/inducible RGS4, carbachol calcium flux Fluo4; hits give low values; B-score at 10 µM; 310,000 compounds, 0.92% hits;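 active means B-score of the integrated calcium signal more than 4 SD below the library mean, with starting fluorescence not abnormally high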;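 further: negative B-score means reduced calcium response which marks RGS4 activation or potentiation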
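Assay system: HEK293 FlpIn-TREx cells, stable M3R, doxycycline-inducible RGS4 / Probe or stimulus: carbachol, ECmax concentration / Times: overnight RGS4 induction, 30 min dye load 37 °C, 20 min compound RT / Signal: kinetic calcium fluorescence imaging with Fluo4-AM dye, 2 µM / Measure: Agonist-evoked peak-minus-minimum fluorescence over baseline, integrated ratio, B score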
MrgX1 agonist – activates human MrgX1 receptor signaling. MrgX1-HEK293 cells, Fluo-4 calcium fluorescence, agonist mode; hits give high values. B-score at 10 µM. 310,000 compounds, 0.44% hits;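 active means calcium response B-score plate-corrected fluorescence ratio at least 3 library SD, with starting fluorescence B-score inside 5 SD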
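times = overnight plating, then 30 min 37 °C plus 30 min room-temperature dye loading | assay system = stable human MrgX1 HEK293 cell line | input = fifteen thousand cells per well | signal = kinetic calcium dye fluorescence, Fluo-4 NW | dosing = compound delivered in addition one of three | read-out = B-scored fluorescence response ratio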
MrgX1 PAM – human MrgX1 positive allosteric modulation, primary screen | Q96LB2 | MrgX1-HEK293, Fluo-4 calcium flux, FDSS; hits give high values | B-score at 10 µM | 310,000 compounds, 0.63% hits;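 active means plate-corrected calcium response at least 3 library SD above typical, normal starting fluorescence, not activating the receptor alone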;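 further: compound read alongside a low EC10 to EC30 dose of BAM8-22 agonist; peak minus trough fluorescence over baseline measured at the second addition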
RGS4 inh valid – validation of RGS4 inhibitors; HEK293 M3R/RGS4, carbachol calcium Fluo-4 fluorescence; carbachol added at its EC20; 0 = buffer wells, 100 = carbachol control; shares compounds with RGS4 block; calcium response, % at 10 µM; 1,700 compounds, 65% hits;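 active means duplicate-averaged calcium response above the buffer-only control mean plus 5 SD of those controls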;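 further: integrated fluorescence ratio F max minus min over baseline F0; higher response in RGS4-induced cells means RGS4 inhibition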
M3R Ca ctr – counter-screen for RGS4 inhibitors: effect in non-induced cells; shares compounds with RGS4 block; HEK293 M3R non-induced, carbachol calcium Fluo-4; submaximal (EC20) carbachol stimulus; buffer wells 0%, carbachol control wells 100%; activity (percent), % at 10 µM; 1,900 compounds, 20% hits; AID 493000; call rule not given here;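 further: RGS4 induction absent so cells express M3R without RGS4; higher means more calcium signal and flags a non-specific hit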
M3R basal Ca ctr – second counter-screen for RGS4 inhibitors: non-induced cells without carbachol; shares compounds with RGS4 block; HEK293 M3R/RGS4 non-induced, Fluo-4 calcium, no carbachol; normalised: buffer wells 0%, carbachol wells 100%; calcium response (agonist-mode artifact), % at 10 µM; 1,900 compounds, 22% hits; AID 493001;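 active means duplicate-averaged calcium rise in uninduced cells above buffer wells' mean plus 5 SD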
Numbers without * were called inactive.

How did Cn1cc(Cl)c(C(=O)NNC(=S)NC2CCCCC2)n1 do in these assays?
MrgX1 antagonist: inactive; RGS4 block: 15*; RGS4 pot: inactive; MrgX1 agonist: inactive; MrgX1 PAM: inactive; RGS4 inh valid: 39%*; M3R Ca ctr: 50%*; M3R basal Ca ctr: inactive

What do the screens show for `Cc1cccc(-n2cc(-c3ccccc3)c3c(N4CCOCC4)ncnc32)c1`?
MrgX1 antagonist: inactive; RGS4 block: inactive; RGS4 pot: inactive; MrgX1 agonist: inactive; MrgX1 PAM: inactive

How did CC1(C)Cc2c(cnn2-c2ccccc2)C(NC(=O)CCN2CCCC2=O)C1 (stereo not drawn) do in these assays?
MrgX1 antagonist: inactive; RGS4 block: inactive; RGS4 pot: inactive; MrgX1 agonist: inactive; MrgX1 PAM: inactive

How did O=S(=O)(Nc1c(O)ccc2ccccc12)c1cccc2ccccc12 do in these assays?
MrgX1 antagonist: inactive; RGS4 block: inactive; RGS4 pot: inactive; MrgX1 agonist: inactive; MrgX1 PAM: inactive

How did Clc1ccc(-c2csc(N/N=C\c3cccnc3)n2)cc1 do in these assays?
MrgX1 antagonist: inactive; RGS4 block: inactive; RGS4 pot: inactive; MrgX1 agonist: inactive; MrgX1 PAM: inactive; M3R Ca ctr: 65%*; M3R basal Ca ctr: inactive

What do the screens show for `COc1ccc(-c2csc(Nc3ccc(S(=O)(=O)Nc4cc(C)on4)cc3)n2)cc1C`?
MrgX1 antagonist: inactive; RGS4 block: 13*; RGS4 pot: inactive; MrgX1 agonist: inactive; MrgX1 PAM: inactive; RGS4 inh valid: inactive; M3R Ca ctr: 46%*; M3R basal Ca ctr: inactive

What do the screens show for `COc1cc(OC)cc(C(=O)Nc2ccc(C(=O)c3ccncc3)cc2)c1`?
MrgX1 antagonist: inactive; RGS4 block: inactive; RGS4 pot: inactive; MrgX1 agonist: inactive; MrgX1 PAM: inactive

How did COc1ccc2[nH]c(=O)c(C(c3nnnn3C(C)(C)C)N(Cc3ccco3)CC3CCCO3)cc2c1 (stereo not drawn) do in these assays?
MrgX1 antagonist: inactive; RGS4 block: inactive; RGS4 pot: inactive; MrgX1 agonist: inactive; MrgX1 PAM: inactive; M3R Ca ctr: inactive; M3R basal Ca ctr: 7.0%*

Results for CC(C(=O)C12CC3CC(CC(C3)C1)C2)N1CCOCC1 (stereo not drawn) ?
MrgX1 antagonist: inactive; RGS4 block: inactive; RGS4 pot: inactive; MrgX1 agonist: inactive; MrgX1 PAM: inactive

Results for N#Cc1c(-c2ccccc2)c(-c2ccccc2)nn(CC(=O)NNC(=O)Nc2ccc(Cl)cc2)c1=O ?
MrgX1 antagonist: inactive; RGS4 block: inactive; RGS4 pot: inactive; MrgX1 agonist: inactive; MrgX1 PAM: inactive; M3R Ca ctr: inactive; M3R basal Ca ctr: inactive

How did COc1ccccc1CC(NC(C)=O)C(=O)NC1CCN(S(=O)(=O)c2ccc(NC(C)=O)cc2)CC1 (stereo not drawn) do in these assays?
MrgX1 antagonist: inactive; RGS4 block: inactive; RGS4 pot: inactive; MrgX1 agonist: inactive; MrgX1 PAM: inactive; RGS4 inh valid: inactive; M3R Ca ctr: inactive; M3R basal Ca ctr: inactive

What do the screens show for `Cc1cc(-n2c(C)cc(C(=O)COc3ccccc3[N+](=O)[O-])c2C)no1`?
MrgX1 antagonist: inactive; RGS4 block: 5.1*; RGS4 pot: inactive; MrgX1 agonist: inactive; MrgX1 PAM: inactive; RGS4 inh valid: inactive; M3R Ca ctr: inactive; M3R basal Ca ctr: inactive

Results for O=C1c2[nH]nc(-c3ccccc3O)c2C(c2ccccc2F)N1Cc1ccco1 (stereo not drawn) ?
MrgX1 antagonist: inactive; RGS4 block: 16*; RGS4 pot: inactive; MrgX1 agonist: inactive; MrgX1 PAM: inactive; RGS4 inh valid: 34%*; M3R Ca ctr: 40%*; M3R basal Ca ctr: inactive

Results for Cc1cc(C)nc(N/N=C/c2cc(Br)ccc2O)n1 ?
MrgX1 antagonist: inactive; RGS4 block: inactive; RGS4 pot: inactive; MrgX1 agonist: inactive; MrgX1 PAM: inactive

Results for COc1ccc(OC)c(CCNC(=O)CCCC(=O)n2ncc3cc(C)ccc32)c1 ?
MrgX1 antagonist: inactive; RGS4 block: inactive; RGS4 pot: inactive; MrgX1 agonist: inactive; MrgX1 PAM: inactive

What do the screens show for `CCOC(=O)CSc1nc(N)c(C#N)c(-c2cccs2)c1C#N`?
MrgX1 antagonist: inactive; RGS4 block: inactive; RGS4 pot: inactive; MrgX1 agonist: inactive; MrgX1 PAM: inactive

What do the screens show for `CC(C)(C)c1ccc(NC(=O)C2CCCN(c3cnccn3)C2)cc1` (stereo not drawn)?
MrgX1 antagonist: inactive; RGS4 block: inactive; RGS4 pot: inactive; MrgX1 agonist: inactive; MrgX1 PAM: inactive

Results for O=C(c1cc(-c2ccncc2)nc2ccc(Br)cc12)N1CCN(c2ccccn2)CC1 ?
MrgX1 antagonist: inactive; RGS4 block: inactive; RGS4 pot: inactive; MrgX1 agonist: inactive; MrgX1 PAM: inactive

How did CCc1c(O)nc(SCC(=O)Nc2ccc(OC)cc2)n(C2CCCCC2)c1=O do in these assays?
MrgX1 antagonist: inactive; RGS4 block: inactive; RGS4 pot: inactive; MrgX1 agonist: inactive; MrgX1 PAM: inactive

Results for COc1ccc(CNC(=O)CCNS(=O)(=O)c2ccc(Cl)cc2)cc1 ?
MrgX1 antagonist: inactive; RGS4 block: inactive; RGS4 pot: inactive; MrgX1 agonist: inactive; MrgX1 PAM: inactive; M3R Ca ctr: inactive; M3R basal Ca ctr: inactive

What do the screens show for `CC(=O)C1=C(O)C(=O)N(c2cc(C(C)(C)C)on2)C1c1ccc(C(C)C)cc1` (stereo not drawn)?
MrgX1 antagonist: inactive; RGS4 block: inactive; RGS4 pot: inactive; MrgX1 agonist: inactive; MrgX1 PAM: inactive; RGS4 inh valid: inactive; M3R Ca ctr: inactive; M3R basal Ca ctr: 56%*

How did CCOC(=O)[C@H]1[C@H]2COc3cc(OC)ccc3[C@@H]2N2C(=O)N(c3ccc(Cl)cc3)C(=O)[C@@]12C do in these assays?
MrgX1 antagonist: inactive; RGS4 block: inactive; RGS4 pot: inactive; MrgX1 agonist: inactive; MrgX1 PAM: inactive; RGS4 inh valid: inactive; M3R Ca ctr: inactive; M3R basal Ca ctr: inactive

How did CCOc1ccc(OCCN2CCCCC2)cc1 do in these assays?
MrgX1 antagonist: inactive; RGS4 block: inactive; RGS4 pot: inactive; MrgX1 agonist: inactive; MrgX1 PAM: inactive
